Values joined by “and” are separate entries in the source; they are usually repeats but may differ in a detail not shown here. Equal values may be shown once.
What was measured:
[1] = Toxicity measured in CEM cells in the absence of virus.; assay type: cell-based; conditions: human, CEM cells (CCRF-CEM); read-out: TC50 (the source's name)
[2] = system: Human immunodeficiency virus 1; experiment: Antiviral activity in HIV infected CEM cells as effective concentration at which 50% of the cells are protected from cytopathic effect.; assay type: functional, organism-based; conditions: Human immunodeficiency virus 1, CCRF-CEM
Outline: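 HIV-IIIB-infected human lymphocyte-derived CEM cells. EC50 is the drug concentration at which 50% of cells are protected from HIV cytopathic effects. Testing was done at Southern Research Institute.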

[3] = Compound was evaluated for pharmacokinetic parameter, Tmax; assay type: ADME, organism-based; conditions: in vivo
[4] = biological target: Human immunodeficiency virus type 1 protease (Human immunodeficiency virus 1, UniProt Q72874); experiment: HIV-1 protease inhibition.
Outline: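 Affinity-purified HIV-1 protease (1.5 nM final) with 40 µM peptide substrate His-Lys-Ala-Arg-Val-Leu-(p-NO2-Phe)-Glu-Ala-Nle-Ser-NH2 and 1.0% DMSO. Buffer: 80 mM MES, 160 mM NaCl, 1.0 mM DTT, 1.0 mM EDTA, 0.1% PEG 8000, pH 6.2. Incubated 60 min at 37 °C, then quenched with TFA (2% final). Products separated by reverse-phase HPLC and read at 220 nm. Percent control derived from % conversion with vs without inhibitor; IC50 then determined.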

[5] = Compound was evaluated for pharmacokinetic parameter, half life period (T1/2); assay type: ADME, organism-based; conditions: in vivo
[6] = Compound was evaluated for pharmacokinetic parameter, area under curve (AUC); assay type: ADME; set-up: unit not given here
[7] = Compound was evaluated for pharmacokinetic parameter, Cmax; assay type: ADME, organism-based; conditions: in vivo
[8] = Compound was evaluated for pharmacokinetic parameter, Cmax in rat at 25 mg/kg po; assay type: ADME, organism-based; set-up: dose 25 mg/kg, route oral; conditions: in vivo
[9] = compound was evaluated for pharmacokinetic parameter, Tmax; assay type: ADME, organism-based; conditions: in vivo
Outline: (§1)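 Species-dependent dosing. Mice: 25 mg/kg po in 20% 0.1 N NaOH/80% 0.5% methylcellulose; values from a pool of five mice; plasma levels by HPLC. Rats: 10 mg/kg po by capsule or pH 7.4-buffered solution; average of two animals. Dogs: 10 mg/kg in saline (sodium salt) or pH 10-buffered 0.1 NaOH (free acid).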

[10] = Bioavailability; assay type: ADME, organism-based; conditions: eutheria, in vivo
Outline: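 Dogs dosed at 10 mg/kg. Vehicle was either the sodium salt in normal saline or the free acid in 0.1 NaOH buffered to pH 10, depending on compound.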

[11] = compound was evaluated for pharmacokinetic parameter, half life period (T1/2); assay type: ADME, organism-based; conditions: in vivo; outline: as §1
[12] = compound was evaluated for pharmacokinetic parameter, area under curve (AUC); assay type: ADME; outline: as §1
[13] = Compound was evaluated for pharmacokinetic parameter, Cmax in rat at 10 mg/kg po; conditions: in vivo

| SMILES | CC50 [1] | EC50 [2] | IC50 [4] | further results |
| --- | --- | --- | --- | --- |
| Cc1cc(SC2=C(O)OC(CCc3ccoc3)(C(C)C)CC2=O)c(C(C)(C)C)cc1CO (stereo not given) | 199 µM | 1 µM | 0.00034 µM | Tmax [3]: 30 min; half-life [5]: 336 min; AUC [6]: 241; Cmax [7]: 54.4 µM |
| Cc1cc(SC2=C(O)OC(CCc3ccccn3)(C(C)C)CC2=O)c(C(C)(C)C)cc1CO (stereo not given) | 249 µM | 1.5 µM | 0.0012 µM |  |
| Cc1cc(SC2=C(O)OC(CCc3cccnc3)(C(C)C)CC2=O)c(C(C)(C)C)cc1CO (stereo not given) |  |  | 0.00094 µM | Tmax [3]: 30 min |
| Cc1cc(SC2=C(O)OC(CCc3sccc3C)(C(C)C)CC2=O)c(C(C)(C)C)cc1CO (stereo not given) | 80 µM | 0.28 µM |  |  |
| Cc1cc(SC2=C(O)OC(CCc3ccncc3)(C(C)C)CC2=O)c(C(C)(C)C)cc1CO (stereo not given) | 296 µM | 1.5 µM | 0.0015 µM |  |
| Cc1csc(CCC2(C(C)C)CC(=O)C(Sc3cc(C)c(CO)cc3C(C)(C)C)=C(O)O2)n1 (stereo not given) | 171 µM | 0.8 µM | 0.00045 µM |  |
| Cc1cc(SC2=C(O)OC(CCc3ncsc3C(C)C)(C(C)C)CC2=O)c(C(C)(C)C)cc1CO (stereo not given) | 52 µM | 10 µM | 0.0058 µM |  |
| Cc1cc(SC2=C(O)OC(CCc3cscc3C)(C(C)C)CC2=O)c(C(C)(C)C)cc1CO (stereo not given) | 51 µM | 0.26 µM | 0.00041 µM |  |
| Cc1cc(SC2=C(O)OC(CCc3cscn3)(C(C)C)CC2=O)c(C(C)(C)C)cc1CO (stereo not given) | 141 µM | 2.8 µM | 0.0013 µM |  |
| Cc1cc(SC2=C(O)OC(CCc3c[nH]cn3)(C(C)C)CC2=O)c(C(C)(C)C)cc1CO (stereo not given) | 200 µM | 89 µM | 0.07 µM |  |
| Cc1cc(SC2=C(O)OC(CCc3ccc4[nH]ccc4c3)(C(C)C)CC2=O)c(C(C)(C)C)cc1CO (stereo not given) | 46 µM | 0.68 µM | 0.00098 µM |  |
| Cc1cc(SC2=C(O)O[C@](CCc3ccsc3)(C(C)C)CC2=O)c(C(C)(C)C)cc1CO | 91 µM | 0.12 µM | 0.00013 µM | Cmax [8]: 14.7 µM; Tmax [9]: 30 min; bioavailability [10]: 88%; T1/2 [11]: 690 min and 324 min |
| Cc1cc(SC2=C(O)OC(CCc3nc(C(C)C)cs3)(C(C)C)CC2=O)c(C(C)(C)C)cc1CO (stereo not given) | 84 µM | 33 µM | 0.014 µM |  |
| Cc1cnc(CCC2(C(C)C)CC(=O)C(Sc3cc(C)c(CO)cc3C(C)(C)C)=C(O)O2)s1 (stereo not given) | 210 µM | 1.9 µM | 0.019 µM |  |
| Cc1cc(SC2=C(O)OC(CCc3ncsc3C)(C(C)C)CC2=O)c(C(C)(C)C)cc1CO (stereo not given) | 208 µM | 1.8 µM | 0.0013 µM |  |
| Cc1nc(CCC2(C(C)C)CC(=O)C(Sc3cc(C)c(CO)cc3C(C)(C)C)=C(O)O2)cs1 (stereo not given) | 210 µM | 4.5 µM | 0.013 µM |  |
| Cc1cc(SC2=C(O)OC(CCc3cccs3)(C(C)C)CC2=O)c(C(C)(C)C)cc1CO (stereo not given) | 81 µM | 0.5 µM | 0.00035 µM |  |
| Cc1cc(SC2=C(O)OC(CCc3ccsc3)(C(C)C)CC2=O)c(C(C)(C)C)cc1CO (stereo not given) | 110 µM | 0.3 µM | 0.00017 µM | Tmax [9]: 30 min; AUC [12]: 21 µg/h/mL; Tmax [3]: 30 min; half-life [11]: 564 min; half-life [5]: 210 min; Cmax [13]: 11.2 µM; AUC [6]: 221; Cmax [7]: 39.6 µM |
| Cc1cc(SC2=C(O)OC(CCc3cc[nH]n3)(C(C)C)CC2=O)c(C(C)(C)C)cc1CO (stereo not given) | 320 µM | 5.6 µM | 0.00028 µM |  |
| Cc1cc(SC2=C(O)OC(CCc3ccco3)(C(C)C)CC2=O)c(C(C)(C)C)cc1CO (stereo not given) | 190 µM | 0.75 µM | 0.00078 µM |  |

| SMILES | CC50 [1] | EC50 [2] | IC50 [4] | further results |
| --- | --- | --- | --- | --- |
| Cc1cc(SC2=C(O)OC(CCC3CCCO3)(C(C)C)CC2=O)c(C(C)(C)C)cc1CO (stereo not given) |  |  | 0.005 µM |  |
| Cc1cc(SC2=C(O)OC(CCc3nccs3)(C(C)C)CC2=O)c(C(C)(C)C)cc1CO (stereo not given) | 216 µM | 0.7 µM | 0.00057 µM | Tmax [9]: 15 min; AUC [12]: 10000 ng·h/mL; Tmax [3]: 30 min; half-life [11]: 732 min; half-life [5]: 198 min; Cmax ([13]; read-out: Cmax): 2.7 µM; AUC [6]: 132; Cmax [7]: 33 µM |
| Cc1cc(SC2=C(O)OC(CCc3scnc3C)(C(C)C)CC2=O)c(C(C)(C)C)cc1CO (stereo not given) | 164 µM | 0.37 µM |  | Tmax [9]: 15 min; Cmax [13]: 0.77 µM |
| Cc1cc(SC2=C(O)OC(CCc3scnc3C(C)C)(C(C)C)CC2=O)c(C(C)(C)C)cc1CO (stereo not given) | 102 µM | 1.2 µM | 0.0008 µM |  |
| CC(=O)Nc1nc(CCC2(C(C)C)CC(=O)C(Sc3cc(C)c(CO)cc3C(C)(C)C)=C(O)O2)cs1 (stereo not given) | 210 µM | 23 µM | 0.018 µM |  |
| Cc1cc(SC2=C(O)O[C@@](CCc3ccsc3)(C(C)C)CC2=O)c(C(C)(C)C)cc1CO | 95 µM | 14 µM | 0.0115 µM |  |
| Cc1cc(SC2=C(O)OC(CCc3cncnc3)(C(C)C)CC2=O)c(C(C)(C)C)cc1CO (stereo not given) | > 200 µM | 1.2 µM | 0.017 µM |  |
| Cc1cc(SC2=C(O)OC(CCc3csc(C(C)C)n3)(C(C)C)CC2=O)c(C(C)(C)C)cc1CO (stereo not given) | 91 µM | 23 µM | 0.0016 µM |  |
| Cc1cc(SC2=C(O)OC(CCc3nc4ccccc4s3)(C(C)C)CC2=O)c(C(C)(C)C)cc1CO (stereo not given) | 62 µM | 1.5 µM | 0.0014 µM |  |
| Cc1cc(SC2=C(O)OC(CCc3ccsc3CO)(C(C)C)CC2=O)c(C(C)(C)C)cc1CO (stereo not given) | 200 µM | 0.92 µM | 0.014 µM |  |
| Cc1cc(SC2=C(O)OC(CCc3csc(N)n3)(C(C)C)CC2=O)c(C(C)(C)C)cc1CO (stereo not given) | > 200 µM | 3.5 µM | 0.00095 µM |  |
| Cc1cc(SC2=C(O)OC(CCc3cncs3)(C(C)C)CC2=O)c(C(C)(C)C)cc1CO (stereo not given) | 229 µM | 1.9 µM | 0.00024 µM |  |
| Cc1cc(SC2=C(O)OC(CCc3ccc(CO)s3)(C(C)C)CC2=O)c(C(C)(C)C)cc1CO (stereo not given) | 182 µM | 2.5 µM | 0.00058 µM |  |
| Cc1cc(SC2=C(O)OC(CCc3c[nH]c4ccccc34)(C(C)C)CC2=O)c(C(C)(C)C)cc1CO (stereo not given) | 46 µM | 0.37 µM | 0.00072 µM |  |
| Cc1cc(SC2=C(O)OC(CCc3ccc(N)cc3)(C(C)C)CC2=O)c(C(C)(C)C)cc1CO (racemic) | > 100 µM | 0.5 µM | 0.00043 µM | Tmax [3]: 30 min; half-life [5]: 132 min; AUC [6]: 42; Cmax [7]: 23 µM |
| Cc1cc(SC2=C(O)OC(CCc3csc(CO)c3)(C(C)C)CC2=O)c(C(C)(C)C)cc1CO (stereo not given) | 210 µM | 18 µM | 0.00019 µM |  |
| Cc1cc(SC2=C(O)OC(CCc3cnc(N)nc3)(C(C)C)CC2=O)c(C(C)(C)C)cc1CO (stereo not given) | > 200 µM | 5.7 µM |  |  |
| O=c1cc(-c2ccccc2)oc(O)c1Sc1ccccc1 |  |  | 3 µM |  |
| Cc1cc(SC2=C(O)O[C@](CCc3ccc(N)cc3)(C(C)C)CC2=O)c(C(C)(C)C)cc1CO | 210 µM |  | 0.00011 µM | Tmax [9]: 30 min; bioavailability [10]: 33%; Tmax [3]: 30 min; half-life [11]: 222 min; half-life [5]: 132 min; AUC [6]: 82; Cmax [7]: 26.5 µM |

Source: ChEMBL document CHEMBL1134529, “4-Hydroxy-5,6-dihydropyrones as inhibitors of HIV protease: the effect of heterocyclic substituents at C-6 on antiviral potency and pharmacokinetic parameters” (J Med Chem, 2001)
